Activity calls are given as the source filed them. No cut-off for these calls is given here.
What was measured:
NCI-H226 = assay: Growth inhibition of human NCI-H226 cells; format: functional
SK-OV-3 = assay: Growth inhibition of human SKOV3 cells; format: functional
HeLa = assay: Induction of KSP depletion in human HeLa cells after 4 hrs by immunofluorescence analysis; format: functional, cell-based
Procedure, shortened: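 HeLa cells were treated 4 h across a concentration series of compound in DMSO, then fixed in 100% MeOH at −20 °C. They were probed overnight at 4 °C with mouse anti-KSP and rabbit anti-EB1 to mark microtubules, with Alexa Fluor secondaries and DNA counterstain. KSP (green channel) images were taken at equivalent exposure times.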

[1] = target: T1, Kinesin-like protein Klp61F (Drosophila melanogaster) (UniProt P46863); assay: Inhibition of Drosophila melanogaster Klp61F in S2 cells at 100 uM up to 7 hrs by immunofluorescence analysis; format: cell-based
T1 sequence (whole entry): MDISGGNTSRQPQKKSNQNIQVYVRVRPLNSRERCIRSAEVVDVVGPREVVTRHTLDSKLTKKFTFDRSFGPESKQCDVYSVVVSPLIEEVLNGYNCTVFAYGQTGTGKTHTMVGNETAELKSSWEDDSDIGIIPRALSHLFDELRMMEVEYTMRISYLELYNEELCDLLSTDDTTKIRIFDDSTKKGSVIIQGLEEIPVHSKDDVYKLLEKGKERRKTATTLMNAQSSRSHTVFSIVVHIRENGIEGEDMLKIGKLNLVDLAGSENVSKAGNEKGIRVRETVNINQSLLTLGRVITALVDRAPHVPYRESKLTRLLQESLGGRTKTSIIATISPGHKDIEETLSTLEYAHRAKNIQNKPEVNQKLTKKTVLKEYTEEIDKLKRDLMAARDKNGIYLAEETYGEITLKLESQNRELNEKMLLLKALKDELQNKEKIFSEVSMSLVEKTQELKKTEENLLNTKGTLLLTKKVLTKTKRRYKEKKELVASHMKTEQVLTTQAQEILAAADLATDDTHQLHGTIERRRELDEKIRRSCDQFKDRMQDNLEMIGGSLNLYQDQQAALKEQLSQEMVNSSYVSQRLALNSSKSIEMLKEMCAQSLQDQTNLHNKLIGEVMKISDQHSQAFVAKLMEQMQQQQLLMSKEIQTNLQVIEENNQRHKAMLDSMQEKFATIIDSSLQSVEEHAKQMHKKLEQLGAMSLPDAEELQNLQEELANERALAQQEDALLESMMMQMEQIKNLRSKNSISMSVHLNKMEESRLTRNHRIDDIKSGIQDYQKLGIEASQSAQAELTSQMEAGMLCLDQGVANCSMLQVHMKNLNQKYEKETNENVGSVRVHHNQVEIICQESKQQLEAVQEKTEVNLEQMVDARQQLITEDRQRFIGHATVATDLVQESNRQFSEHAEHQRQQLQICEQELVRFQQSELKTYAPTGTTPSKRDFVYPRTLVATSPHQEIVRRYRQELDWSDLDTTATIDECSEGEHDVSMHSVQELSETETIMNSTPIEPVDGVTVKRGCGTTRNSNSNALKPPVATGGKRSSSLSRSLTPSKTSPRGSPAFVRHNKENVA
Procedure, shortened: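 Drosophila S2 cells were exposed to compound over a three-log concentration range up to 100 μM, with treatments extending up to 7 h. Bipolar spindle formation was scored by immunofluorescence.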

[2] = Inhibition of bipolar spindle formation in Strongylocentrotus purpuratus eggs; format: functional, Egg
Procedure, shortened: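 S. purpuratus eggs (gametes released with 0.5M KCl) were fertilized in artificial seawater with 2 mM 3-amino triazole and stripped of envelopes 20 min post-fertilization. They were then cultured with 0.1% DMSO or inhibitor at 100 nM–100 μM, fixed at first mitosis and stained for microtubules and DNA. 100 cells per condition were scored for bipolar spindles to derive EC50.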

UO-31 = assay: Growth inhibition of human UO31 cells; format: functional
OVCAR-5 = assay: Growth inhibition of human OVCAR5 cells; format: functional

Compound	GI50 (NCI-H226)	GI50 (SK-OV-3)	Activity (HeLa)	inhibition [1]	EC50 [2]	GI50 (UO-31)	GI50 (OVCAR-5)
N[C@@H](CSC(c1ccccc1)(c1ccccc1)c1ccccc1)C(=O)O [S-TRITYL-L-CYSTEINE]	100 µM	100 µM	Dose-dependent effect	inactive	≥ 100 µM	100 µM	100 µM
COc1ccc(C(SC[C@@H](N)C(=O)O)(c2ccccc2)c2ccccc2)cc1				inactive			
COc1ccc(C(SC[C@@H](N)CO)(c2ccccc2)c2ccccc2)cc1				inactive			

— ChEMBL document CHEMBL1817631, “Synthesis and characterization of tritylthioethanamine derivatives with potent KSP inhibitory activity” (Bioorg Med Chem, 2011)
